Laboratory results from ChEMBL document CHEMBL5360527, “Synthesis, binding affinity, and inhibitory capacity of cyclodextrin-based multivalent glycan ligands for human galectin-3” (Bioorg Med Chem, 2022).

Legend:
[1] = biological target: T1, Galectin-3 (Homo sapiens, UniProt P17931); test: Binding affinity to human galectin 3 assessed as relative affinity by surface plasma resonance analysis
In short: (§1)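 Recombinant human Gal-3 amine-coupled to a CM5 chip (about 1000 RU) with an ethanolamine reference channel. Analytes were serially diluted in 0.01 M HEPES pH 7.4, 0.15 M NaCl and 0.005% P20, then run at 25 °C and 30 μL/min with 120 s association and 300 s dissociation, followed by 3 M MgCl2 regeneration. EC50 was taken from the fitted binding curve.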

[2] = biological target: T1, Galectin-3; test: Binding affinity to human galectin 3 by surface plasma resonance analysis; in short: as §1
[3] = biological target: T1, Galectin-3; test: Inhibition of human galectin 3 binding to human A549 cells incubated for 1 hr; type: cell-based
In short: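 A549 cells were grown in plates, fixed, and blocked overnight at 4 °C with 3% BSA in PBS. Biotinylated Gal-3 (5 μg/ml), premixed with compound at 3–300 μM, was then added for 1 h at 4 °C. Bound Gal-3 was detected with streptavidin-HRP and TMB, stopped with 1 M HCl, and read at OD450. Percent inhibition came from a Gal-3 standard curve, and EC50 from a five-parameter asymmetric fit.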

[4] = biological target: T1, Galectin-3; test: Binding affinity to human galectin 3 assessed as relative affinity per sugar unit on cyclodextrin by surface plasma resonance analysis; in short: as §1

T1 sequence (P17931 whole entry): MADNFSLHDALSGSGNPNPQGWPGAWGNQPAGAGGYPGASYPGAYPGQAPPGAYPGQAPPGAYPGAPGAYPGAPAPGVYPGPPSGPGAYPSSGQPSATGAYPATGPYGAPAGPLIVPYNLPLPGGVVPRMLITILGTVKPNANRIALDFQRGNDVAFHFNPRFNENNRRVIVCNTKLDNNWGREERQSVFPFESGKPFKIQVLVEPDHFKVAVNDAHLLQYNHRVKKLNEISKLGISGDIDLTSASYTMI

Compound | relative binding affinity (RBA) [1] | EC50 [2] [µM] | EC50 [3] [µM] | relative binding affinity (RBA) [4]
CC(=O)N[C@H]1[C@@H](OCCOCCOCCN=[N+]=[N-])O[C@H](CO)[C@H](O)[C@@H]1O[C@@H]1O[C@H](CO)[C@H](O)[C@H](O)[C@H]1O | < 1.47 | – | – | –
O=C(CCc1cn(CCOCCOCCO[C@@H]2O[C@H](CO)[C@@H](O[C@@H]3O[C@H](CO)[C@H](O)[C@H](O)[C@H]3O)[C@H](O)[C@H]2O)nn1)NC[C@H]1O[C@@H]2O[C@H]3[C@H](O)[C@@H](O)[C@@H](O[C@H]4[C@H](O)[C@@H](O)[C@@H](O[C@H]5[C@H](O)[C@@H](O)[C@@H](O[C@H]6[C@H](O)[C@@H](O)[C@@H](O[C@H]7[C@H](O)[C@@H](O)[C@@H](O[C@H]8[C@H](O)[C@@H](O)[C@@H](O[C@H]1[C@H](O)[C@H]2O)O[C@@H]8CNC(=O)CCc1cn(CCOCCOCCO[C@@H]2O[C@H](CO)[C@@H](O[C@@H]8O[C@H](CO)[C@H](O)[C@H](O)[C@H]8O)[C@H](O)[C@H]2O)nn1)O[C@@H]7CNC(=O)CCc1cn(CCOCCOCCO[C@@H]2O[C@H](CO)[C@@H](O[C@@H]7O[C@H](CO)[C@H](O)[C@H](O)[C@H]7O)[C@H](O)[C@H]2O)nn1)O[C@@H]6CNC(=O)CCc1cn(CCOCCOCCO[C@@H]2O[C@H](CO)[C@@H](O[C@@H]6O[C@H](CO)[C@H](O)[C@H](O)[C@H]6O)[C@H](O)[C@H]2O)nn1)O[C@@H]5CNC(=O)CCc1cn(CCOCCOCCO[C@@H]2O[C@H](CO)[C@@H](O[C@@H]5O[C@H](CO)[C@H](O)[C@H](O)[C@H]5O)[C@H](O)[C@H]2O)nn1)O[C@@H]4CNC(=O)CCc1cn(CCOCCOCCO[C@@H]2O[C@H](CO)[C@@H](O[C@@H]4O[C@H](CO)[C@H](O)[C@H](O)[C@H]4O)[C@H](O)[C@H]2O)nn1)O[C@@H]3CNC(=O)CCc1cn(CCOCCOCCO[C@@H]2O[C@H](CO)[C@@H](O[C@@H]3O[C@H](CO)[C@H](O)[C@H](O)[C@H]3O)[C@H](O)[C@H]2O)nn1 | 58.1 | 25.3 | 23.5 | 8.29
CC(=O)N[C@H]1[C@@H](OCCOCCOCCn2cc(CCC(=O)NC[C@H]3O[C@@H]4O[C@H]5[C@H](O)[C@@H](O)[C@@H](O[C@H]6[C@H](O)[C@@H](O)[C@@H](O[C@H]7[C@H](O)[C@@H](O)[C@@H](O[C@H]8[C@H](O)[C@@H](O)[C@@H](O[C@H]9[C@H](O)[C@@H](O)[C@@H](O[C@H]%10[C@H](O)[C@@H](O)[C@@H](O[C@H]3[C@H](O)[C@H]4O)O[C@@H]%10CNC(=O)CCc3cn(CCOCCOCCO[C@H]4O[C@H](CO)[C@H](O)[C@H](O)[C@H]4NC(C)=O)nn3)O[C@@H]9CNC(=O)CCc3cn(CCOCCOCCO[C@H]4O[C@H](CO)[C@H](O)[C@H](O)[C@H]4NC(C)=O)nn3)O[C@@H]8CNC(=O)CCc3cn(CCOCCOCCO[C@H]4O[C@H](CO)[C@H](O)[C@H](O)[C@H]4NC(C)=O)nn3)O[C@@H]7CNC(=O)CCc3cn(CCOCCOCCO[C@H]4O[C@H](CO)[C@H](O)[C@H](O)[C@H]4NC(C)=O)nn3)O[C@@H]6CNC(=O)CCc3cn(CCOCCOCCO[C@H]4O[C@H](CO)[C@H](O)[C@H](O)[C@H]4NC(C)=O)nn3)O[C@@H]5CNC(=O)CCc3cn(CCOCCOCCO[C@H]4O[C@H](CO)[C@H](O)[C@H](O)[C@H]4NC(C)=O)nn3)nn2)O[C@H](CO)[C@H](O)[C@@H]1O | 1070 | 1.37 | 1.5 | 153
[N-]=[N+]=NCCOCCOCCO[C@@H]1O[C@H](CO)[C@@H](O[C@@H]2O[C@H](CO)[C@H](O)[C@H](O)[C@H]2O)[C@H](O)[C@H]1O | < 1.47 | – | – | –

Second part, the compound after the results:

relative binding affinity (RBA) [1] | EC50 [2] [µM] | EC50 [3] [µM] | relative binding affinity (RBA) [4] | Compound
< 1.47 | – | – | – | CC(=O)N[C@H]1[C@@H](OCCOCCOCCN=[N+]=[N-])O[C@H](CO)[C@H](O)[C@@H]1O
464 | 3.16 | 10.5 | 66.4 | CC(=O)N[C@H]1[C@@H](OCCOCCOCCn2cc(CCC(=O)NC[C@H]3O[C@@H]4O[C@H]5[C@H](O)[C@@H](O)[C@@H](O[C@H]6[C@H](O)[C@@H](O)[C@@H](O[C@H]7[C@H](O)[C@@H](O)[C@@H](O[C@H]8[C@H](O)[C@@H](O)[C@@H](O[C@H]9[C@H](O)[C@@H](O)[C@@H](O[C@H]%10[C@H](O)[C@@H](O)[C@@H](O[C@H]3[C@H](O)[C@H]4O)O[C@@H]%10CNC(=O)CCc3cn(CCOCCOCCO[C@H]4O[C@H](CO)[C@H](O)[C@H](O[C@@H]%10O[C@H](CO)[C@H](O)[C@H](O)[C@H]%10O)[C@H]4NC(C)=O)nn3)O[C@@H]9CNC(=O)CCc3cn(CCOCCOCCO[C@H]4O[C@H](CO)[C@H](O)[C@H](O[C@@H]9O[C@H](CO)[C@H](O)[C@H](O)[C@H]9O)[C@H]4NC(C)=O)nn3)O[C@@H]8CNC(=O)CCc3cn(CCOCCOCCO[C@H]4O[C@H](CO)[C@H](O)[C@H](O[C@@H]8O[C@H](CO)[C@H](O)[C@H](O)[C@H]8O)[C@H]4NC(C)=O)nn3)O[C@@H]7CNC(=O)CCc3cn(CCOCCOCCO[C@H]4O[C@H](CO)[C@H](O)[C@H](O[C@@H]7O[C@H](CO)[C@H](O)[C@H](O)[C@H]7O)[C@H]4NC(C)=O)nn3)O[C@@H]6CNC(=O)CCc3cn(CCOCCOCCO[C@H]4O[C@H](CO)[C@H](O)[C@H](O[C@@H]6O[C@H](CO)[C@H](O)[C@H](O)[C@H]6O)[C@H]4NC(C)=O)nn3)O[C@@H]5CNC(=O)CCc3cn(CCOCCOCCO[C@H]4O[C@H](CO)[C@H](O)[C@H](O[C@@H]5O[C@H](CO)[C@H](O)[C@H](O)[C@H]5O)[C@H]4NC(C)=O)nn3)nn2)O[C@H](CO)[C@H](O)[C@@H]1OC1O[C@H](CO)[C@H](O)[C@H](O)[C@H]1O (stereo not given in full)
